From ChEMBL document CHEMBL1152640, “Synthesis and antiproliferative evaluation of 6-arylindeno[1,2-c]quinoline derivatives” (Bioorg Med Chem, 2009) come the findings set out here.

One may read the GI50 as the concentration giving 50% growth inhibition. A lower GI50 goes with more potent growth inhibition.

Active and inactive are the calls of the source. No cut-off for these calls is given here.

Data set [1] deals with A549. Description: Cell cycle arrest in human A549 cells assessed as accumulation at subG1 phase at 1.0 uM after 24 hrs by flow cytometry. It is filed as functional. The gist of the method: (§1)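 A549 cells were exposed to DMSO or compound at 0.1, 1.0, 5.0 or 10.0 µM for 24 h. Cells were harvested, rinsed in PBS, fixed in 70% ethanol and stored at −20 °C. Staining used propidium iodide solution with 0.2 mg/mL RNase and 0.1% Triton X-100, at least 30 min at room temperature in the dark. Cell-cycle phases were read by flow cytometry.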

Data set [2] deals with A549. The data set can be described thus: Cell cycle arrest in human A549 cells assessed as accumulation at S phase at 1.0 uM after 24 hrs by flow cytometry. Format: functional. The gist of the method: as §1
A general note: In flow cytometry, cells or beads pass a laser one at a time.

Data set [3] relates to A549. The data set can be described thus: Cell cycle arrest in human A549 cells assessed as accumulation at G2/M phase at 0.1 uM after 24 hrs by flow cytometry. Format: functional. The gist of the method: as §1
Data set [4] has as its system A549. Description: Cell cycle arrest in human A549 cells assessed as accumulation at S phase at 0.1 uM after 24 hrs by flow cytometry. Format: functional. The gist of the method: as §1
In data set [5] the test system is A549. The data set can be described thus: Induction of apoptosis in human A549 cells assessed as PARP cleavage after 24 hrs by Western blot. Format: functional, cell-based. The method in brief:
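Exponentially growing A549 cells were treated for 24 h, then lysed on ice for 30 min in Tris pH 7.5/NP-40 buffer with protease and phosphatase inhibitors. Protein was measured by Bradford, and 20 µg was resolved on 10% SDS–PAGE and transferred to PVDF. Blots were blocked in 5% milk, probed with anti-PARP (1:1000, 2 h) then HRP anti-rabbit (1:5000, 30 min), and reprobed for β-actin as a loading check.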
(In general: In western blotting, separated proteins are transferred to a membrane and probed.)

Data set [6] deals with A549. Description: Cell cycle arrest in human A549 cells assessed as accumulation at subG1 phase at 5.0 uM after 24 hrs by flow cytometry. It is filed as functional. The gist of the method:
as §1

Data set [7] relates to A549. The data set can be described thus: Induction of apoptosis in human A549 cells assessed as apoptotic bodies after 24 hrs by fluorescence microscopy. It is filed as functional, cell-based. The gist of the method: (§2)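 A549 cells on cover glasses were treated for 24 h, then fixed in 4% paraformaldehyde for 1 h. Glycine-PBS wash, then permeabilization with 2% FBS and 0.4% Triton X-100 for 15 min. Cells were stained with anti-β-tubulin monoclonal (1:1000, 4 °C overnight), then FITC anti-mouse IgG (1:200, 1 h, room temperature). DAPI was added for nuclei, and imaging was by confocal laser scanning microscopy.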

The test system of data set [8] is A549. Description: Cell cycle arrest in human A549 cells assessed as accumulation at G2/M phase at 1.0 uM after 24 hrs by flow cytometry. Format: functional. The method in brief: as §1
In data set [9] the test system is A549. The data set can be described thus: Cell cycle arrest in human A549 cells assessed as accumulation at subG1 phase at 0.1 uM after 24 hrs by flow cytometry. Format: functional. The method in brief:
as §1

Data set [10] is described as follows: Antiproliferative activity against human Hep3B cells after 72 hrs by XTT assay. It is filed as functional, Hep 3B2. The method in brief:
(§3)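 Cells were grown as monolayers in DMEM with 10% FBS, penicillin, streptomycin and amphotericin at 37 °C and 5% CO2. Plating was 5×10³ cells/well, with treatment for 72 h in 10% FBS medium, a medium change, then another day. XTT (1 mg/mL) plus PMS in serum-free medium was added for 4 h at 37 °C and read at 492 nm. Growth was taken as % of control (mean of n = 3). GI50 was taken from the linear portion of the curve as the 50% absorbance reduction.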
Background: Tetrazolium dyes change colour on reduction, which living cells bring about.

For data set [11], the system named is A549. The data set can be described thus: Antiproliferative activity against human A549 cells after 72 hrs by XTT assay. Format: functional. To be noted: A549, 72 h. The gist of the method:
as §3

The test system of data set [12] is A549. Description: Cell cycle arrest in human A549 cells assessed as accumulation at G2/M phase at 5.0 uM after 24 hrs by flow cytometry. Format: functional. The gist of the method: as §1
Data set [13] is described as follows: Cytotoxicity against human MRC5 cells after 72 hrs by XTT assay. It is filed as cell-based. The method in brief:
as §3

Data set [14] relates to A549. Description: Induction of apoptosis in human A549 cells assessed as morphological changes after 24 hrs by fluorescence microscopy. It is filed as functional, cell-based. The gist of the method: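 A549 cells were treated with DMSO or compound at 1, 5 or 10 µM for 24 h at 37 °C, then photographed under a microscope.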
Another data set relates to HepG2. The data set can be described thus: Antiproliferative activity against human HepG2 cells after 72 hrs by XTT assay. To be noted: HepG2, 72 h. It is filed as functional. The gist of the method: as §3
Data set [15] deals with A549. Description: Cell cycle arrest in human A549 cells assessed as accumulation at G1 phase at 5.0 uM after 24 hrs by flow cytometry. It is filed as functional. The gist of the method: as §1
For data set [16], the system named is A549. The data set can be described thus: Induction of apoptosis in human A549 cells assessed as DNA fragmentation after 24 hrs by agarose gel electrophoresis. Format: functional, cell-based. The method in brief: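 A549 cells were treated at 1.0, 5.0 or 10.0 µM for 24 h and washed in PBS. Total genomic DNA was isolated with a kit and run on a 2.0% agarose gel in 1× TAE at 100 V.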

Data set [17] relates to A549. The data set can be described thus: Cell cycle arrest in human A549 cells assessed as accumulation at S phase at 5.0 uM after 24 hrs by flow cytometry. It is filed as functional. The method in brief:
as §1

Data set [18] relates to A549. Description: Induction of apoptosis in human A549 cells assessed as shrinkage in microtubule network at 1.0 uM after 24 hrs by immunofluorescence. It is filed as functional, cell-based. The method in brief: as §2
For data set [19], the system named is A549. Description: Cell cycle arrest in human A549 cells assessed as accumulation at G1 phase at 0.1 uM after 24 hrs by flow cytometry. It is filed as functional. The method in brief:
as §1

Data set [20] concerns A549. The data set can be described thus: Cell cycle arrest in human A549 cells assessed as accumulation at G1 phase at 1.0 uM after 24 hrs by flow cytometry. It is filed as functional. The gist of the method:
as §1

Data set [21] deals with A549. The data set can be described thus: Induction of apoptosis in human A549 cells assessed as microtubule network damage at 10.0 uM after 24 hrs by immunofluorescence. It is filed as functional, cell-based. The method in brief: as §2
Data set [22] in a line: Antiproliferative activity against human HepG2(2.2.1) cells after 72 hrs by XTT assay. To be noted: HepG2, 72 h. It is filed as functional. The method in brief:
as §3

Data set [23] in a line: Antiproliferative activity against human H1299 cells after 72 hrs by XTT assay. To be noted: NCI-H1299, 72 h. Format: functional. The gist of the method: as §3

Take `CN(C)CCCOc1ccc(-c2nc3ccc(OCCCN(C)C)cc3c3c2-c2ccc(OCCCN(C)C)cc2C3=O)cc1`: the Activity in the data set with A549 [1] was 2%; in the data set with A549 [2], 13.6%; in the data set on A549 [3], 9.8%; in the data set with A549 [4], 16.3%; in the data set on A549 [5], “Dose-dependent effect”; with A549 [6], 17.1%. The Activity amounted to 11% in the data set with A549 [8]; 1.5% in the data set with A549 [9]; 15.8% in the data set with A549 [12]; 71.9% in the data set on A549 [15]; 12.3% with A549 [17]; 73.9% in the data set on A549 [19]. For the same molecule, in the data set with A549 [20], the Activity amounted to 75%. Besides, the outcome with A549 [7], in the data set with A549 [14], in the data set on A549 [16], in the data set with A549 [18] and with A549 [21] was Active. Also, the GI50 in data set [10] came to 4.44 µM; in the data set with A549 [11] it was 0.68 µM; in the data set on HepG2 it was 0.6 µM; in data set [22], 4.25 µM; in data set [23] it was 5.18 µM. The same molecule gave a GI50 at 72 h in [13] of 6.2 µM.
